Measurements from ChEMBL document CHEMBL1125597, “Potent inhibitory effect of a series of modified cyclodextrin sulfates (mCDS) on the replication of HIV-1 in vitro” (J Med Chem, 1991).

Legend:
MT4 [1] = assay: The minimum concentration for complete inhibition (IC100) of HIV-1 strain KK-1AIDS from human induced CPE in MT-4 cells.; format: functional
Outline: (§1)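 MT-4 cells infected 1 h with HIV-1 (LAV-1 or patient isolate KK-1 AIDS) at 0.001 TCID50 per cell, unbound virus washed off. Cultured 5 days with compound (12 doses, 0.49–1000 µg/mL); viable cells in infected and mock cultures by trypan blue. Minimum concentration fully preventing CPE; median of 2 or 3 experiments.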

MT4 [2] = assay: Compound was evaluated for the anticoagulant activity; format: functional, Homo sapiens
Outline: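 Zucker activated partial thromboplastin time (APTT) method; value is the concentration (µg/mL) giving 2-fold APTT. Median of 2 or 3 experiments.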

MOLT-4 [3] = assay: Suppressive effect on giant-cell formation against HIV-1LAV-1 in MOLT-4 cells; format: functional, Homo sapiens
Outline: (§2)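 Uninfected MOLT-4 mixed 1:1 with persistently infected MOLT-4 (HIV-1 LAV-1 or HIV-2 GH-1 carriers), 5×10^5 cells/mL total, cultured 24 h with compound. Viable cells counted by trypan blue exclusion; fusion index = 1 − cells in test well/cells in uninfected MOLT-4 control. Median of 2 or 3 experiments.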

MT4 [4] = assay: Compound was evaluated for the minimum concentration for appearance of MT-4 cell toxicity; format: functional, Homo sapiens
Outline: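 MT-4 cells incubated 5 days with test compound (12 doses, 0.49–1000 µg/mL); lowest concentration at which toxicity appears, viable cells by trypan blue staining in mock-infected cultures. Median of 2 or 3 experiments.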

MOLT-4 [5] = assay: Suppressive effect on giant-cell formation against HIV-2GH-1 in MOLT-4 cells; format: functional, Homo sapiens; outline: as §2
MT4 [6] = assay: The minimum concentration for complete inhibition (IC100) of HIV-1 strain LAV-1 from human induced CPE in MT-4 cells.; format: functional; outline: as §1

Row | SMILES | IC100 (MT4 [1]) [µg/mL] | APTT (MT4 [2]) [µg/mL] | Supressive effect (MOLT-4 [3]) [µg/mL] | Cytotoxicity (MT4 [4]) [µg/mL] | Supressive effect (MOLT-4 [5]) [µg/mL] | IC100 (MT4 [6]) [µg/mL]
1 | COc1ccc(NCC2O[C@@H]3O[C@@H]4C(CNc5ccc(OC)cc5)O[C@@H](O[C@@H]5C(CNc6ccc(OC)cc6)O[C@H](O[C@@H]6C(CNc7ccc(OC)cc7)O[C@H](O[C@@H]7C(CNc8ccc(OC)cc8)O[C@H](O[C@@H]8C(CNc9ccc(OC)cc9)O[C@H](O[C@@H]9C(CNc%10ccc(OC)cc%10)O[C@H](O[C@H]2C(O)C3OS(=O)(=O)[O-])C(OS(=O)(=O)[O-])C9OS(=O)(=O)[O-])C(OS(=O)(=O)[O-])C8OS(=O)(=O)[O-])C(OS(=O)(=O)[O-])C7O)C(OS(=O)(=O)[O-])C6OS(=O)(=O)[O-])C(OS(=O)(=O)[O-])C5OS(=O)(=O)[O-])C(OS(=O)(=O)[O-])C4OS(=O)(=O)[O-])cc1.[Na+].[Na+].[Na+].[Na+].[Na+].[Na+].[Na+].[Na+].[Na+].[Na+].[Na+].[Na+] (stereo partly specified) | 31.2 | 4.3 | 5.5 | >1000 | 40.2 | 0.98
2 | O=[PH](O)OCC1O[C@H]2O[C@@H]3C(CO[PH](=O)O)O[C@H](O[C@@H]4C(CO[PH](=O)O)O[C@H](O[C@@H]5C(CO[PH](=O)O)O[C@H](O[C@@H]6C(CO[PH](=O)O)O[C@H](O[C@@H]7C(CO[PH](=O)O)O[C@H](O[C@@H]8C(CO[PH](=O)O)O[C@H](O[C@H]1C(O)C2O)C(O)C8Cl)C(O)C7Cl)C(O)C6O[PH](=O)O)C(O)C5Cl)C(O)C4Cl)C(O)C3Cl (stereo partly specified) [CYCLODEXTRIN PHOSPHATE] | 40 | 47.2 | – | >1000 | – | 31.2
3 | O=S(=O)([O-])OCC1O[C@@H]2O[C@@H]3C(COS(=O)(=O)[O-])O[C@H](O[C@@H]4C(COS(=O)(=O)[O-])O[C@@H](O[C@@H]5C(COS(=O)(=O)[O-])O[C@H](O[C@@H]6C(COS(=O)(=O)[O-])O[C@H](O[C@@H]7C(COS(=O)(=O)[O-])O[C@H](O[C@@H]8C(COS(=O)(=O)[O-])O[C@H](O[C@H]1C(O)C2OS(=O)(=O)[O-])C(OS(=O)(=O)[O-])C8O)C(OS(=O)(=O)[O-])C7O)C(OS(=O)(=O)[O-])C6O)C(OS(=O)(=O)[O-])C5O)C(OS(=O)(=O)[O-])C4O)C(OS(=O)(=O)[O-])C3O.[K+].[K+].[K+].[K+].[K+].[K+].[K+].[K+].[K+].[K+].[K+].[K+].[K+].[K+] (stereo partly specified) [CYCLODEXTRIN SULFATE (CDS)] | 125 | 2.83 | 60 | >1000 | 519 | 31.2
